# Source: PubChem (The Scripps Research Institute Molecular Screening Center)
# An excerpt weighted towards active compounds, which were near 1.9% of everything screened.
# EBNA-1 inhibitor: blocks EBNA-1 binding to DNA | AID 1950 | inhibition, % at 14.8 µM | 0.34% of 300,000 active | EBNA-1 DNA binding, fluorescence polarization; in the data active = inhibition above about 28%
# ZTA counter: ZTA (EBV) inhibition in EBNA-1 counter-screen; ZTA-DNA binding, fluorescence polarization; inhibition, % at 11 µM; 0.15% of 320,000 active; AID 2234; in the data active = inhibition above about 33%
# Target sequence (P03206 whole entry, looked up): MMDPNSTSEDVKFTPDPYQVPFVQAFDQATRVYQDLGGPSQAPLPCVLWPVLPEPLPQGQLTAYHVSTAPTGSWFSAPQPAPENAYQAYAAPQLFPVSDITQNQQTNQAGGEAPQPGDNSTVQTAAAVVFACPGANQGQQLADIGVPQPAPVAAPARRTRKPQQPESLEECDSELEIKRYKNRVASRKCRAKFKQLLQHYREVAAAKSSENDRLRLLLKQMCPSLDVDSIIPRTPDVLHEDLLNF
# HCV NS3 hel inh: HCV NS3 helicase inhibition. NS3 helicase DNA unwinding, Cy5 molecular beacon fluorescence. inhibition, % at 10.9 µM. 0.56% of 290,000 active. AID 1800;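 active = inhibition above the mean of all tested compounds plus 3 SD, set per campaign, cut at about 35% in these data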;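 also: 0% = DMSO wells and 100% = thioflavine S control wells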
#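 test system = hepatitis C virus NS3 helicase domain fragment enzyme | reagent = annealed dual-labelled DNA beacon duplex, ATP-started | times = 1 h at 25 °C | detection = Cy5 fluorescence, 0 and 60 min reads | read-out basis = percent inhibition from t60/t0 fluorescence ratio | control set = DMSO and thioflavine S | replication = one well per compound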
# PP1 inh: counter-screen for PP5 inhibitors: inhibitors of human PP1-alpha; P62136; purified PP1alpha, OMFP fluorescence; inhibition, % at 6.7 µM; 0.9% of 320,000 active;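 active = inhibition above the mean inhibition of all tested compounds plus 3 SD, computed separately for each screening campaign, cut at about 15% in these data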
# Target sequence (P62136 whole entry, looked up): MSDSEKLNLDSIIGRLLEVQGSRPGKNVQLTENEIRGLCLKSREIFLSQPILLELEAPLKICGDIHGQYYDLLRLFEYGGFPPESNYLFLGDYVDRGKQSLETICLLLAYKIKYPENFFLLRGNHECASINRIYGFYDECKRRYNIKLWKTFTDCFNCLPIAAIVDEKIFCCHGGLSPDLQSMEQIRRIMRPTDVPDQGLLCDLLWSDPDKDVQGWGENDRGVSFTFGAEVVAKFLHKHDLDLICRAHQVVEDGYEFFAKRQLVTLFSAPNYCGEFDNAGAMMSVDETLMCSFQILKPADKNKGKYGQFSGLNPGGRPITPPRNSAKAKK
# HCV core dimer: blocks dimerization of HCV core protein. TR-FRET GST/Flag-core106 dimerization, 1536-well. inhibition, % at 5 µM. 0.33% of 300,000 active;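 active = inhibition above the mean of all tested compounds plus 3 SD, set per screening campaign, cut at about 45% in these data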
#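 Assay system – GST-tagged and Flag-tagged HCV core protein residues 1-106 · Quantity – core106 proteins, GST 13.5 nM and Flag 17 nM · Benchmarks – unlabelled core106 and no-GST-core106 wells · Read-out basis – percent inhibition of core106 dimerization signal · Detection – time-resolved FRET, ex 340 nm, em 617 and 671 nm · Schedule – 4 h at 22.5 °C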
# Active calls of the source: *; nt = no result given.
SMILES,EBNA-1 inhibitor,ZTA counter,HCV NS3 hel inh,PP1 inh,HCV core dimer
COc1ccc(C(C[N+](=O)[O-])c2c(-c3ccccc3)cc3ccccn23)c(OC)c1 (stereo not given),9,11,-1,17*,12
COc1cccc(CNC(=O)COC(=O)c2cc([N+](=O)[O-])ccc2N2CCCC2)c1,nt,-9,nt,0,nt
O=c1cc(O)c2c(=O)n(Cc3ccccc3)c3ccccc3c2o1,3,-12,-1,29*,0
Cc1ccc(Cc2c(C)nc3nc(SCC(=O)NCCCN4CCCCCC4)nn3c2C)cc1,-9,-14,-26,6,94*
O=C(N/N=C/c1cc([N+](=O)[O-])ccc1O)c1ccc(COc2ccc3c(c2)CCC3)o1,nt,nt,-17,nt,nt
CC(=O)c1ccc(-c2cc([C@H]3[C@H]4C=CC[C@@H](C)[C@@H]4C(=O)N3Cc3ccccc3)ccc2F)cc1,9,14,nt,5,10
COc1cccc(C2/C(=C(/O)c3ccc(C)cc3)C(=O)C(=O)N2Cc2ccco2)c1 (stereo not given),-6,-1,14,16*,-14
O=C(NCc1cccnc1)Nc1ccc(Cl)cc1Cl,-1,0,3,-2,2
O=c1cc(CSc2n[nH]c(-c3ccncc3)n2)nc2sccn12,14,8,2,3,53*
O=C(Nc1ccccc1Cl)c1cnccn1,0,-4,7,0,-4
COc1ccc(-c2cccc(NC(=O)c3ccc4c(c3)OCO4)c2)nn1,0,-9,nt,-7,3
Cc1ccc(S(=O)(=O)N(CC(=O)NCC2CCCO2)Cc2ccc(F)cc2)cc1 (stereo not given),-14,9,-4,15*,-10
CC1=NN2C(=N)/C(=C\c3ccc(SCc4ccccc4)o3)C(=O)N=C2S1,11,-4,2,2,2
O=C(/C=C/c1ccco1)N1CCc2ccccc21,-17,-4,10,-4,5
C=CCn1c(O)c(C2=c3ccccc3=NC2=O)c2ccccc21,-11,-33,10,0,1
O=C(CSc1nc2ccccc2n1Cc1ccccc1)N/N=C/c1ccccc1C(=O)O,-1,10,24,-2,13
O=C(N/N=C/c1ccc(OCC(=O)N2CCOCC2)cc1)c1ccccc1Cl,-1,4,4,4,-1
O=C(O)CCC1c2cc3c4cc2OC2Oc5cc6c(cc51)C(CCC(=O)O)c1cc5c7cc1OC(O6)c1cc6cc(c1)Oc1cc(cc(C(=O)O)c1)Oc1cc8cc(c1)C(Oc1cc(c(cc1C5CCC(=O)O)C3CCC(=O)O)OC(O4)c1cc(cc(c1)Oc1cc(cc(C(=O)O)c1)O8)Oc1cc(cc(C(=O)O)c1)Oc1cc(cc2c1)Oc1cc(cc(C(=O)O)c1)O6)O7 (stereo not given),102*,106*,nt,91*,61*
COCC(C)n1c(SCC(=O)c2cc(C)n(C)c2C)nc2ccccc2c1=O (stereo not given),-11,-6,6,0,1
CC(C)Oc1ccc(C(=O)Nc2nc3ccccc3[nH]2)cc1,12,9,4,-1,7
O=C(CSc1nccc(=O)[nH]1)NCc1ccc2c(c1)OCO2,3,-1,8,16*,-9
O=S(=O)(c1ccc(NC(=S)N/N=C/c2c3ccccc3cc3ccccc23)cc1)N1CCOCC1,0,-27,-1,10,56*
COc1cccc(-c2nc(SCC(=O)Nc3nc(-c4ccccc4)c(C)s3)[nH]c(=O)c2C#N)c1,15,15,-9,17*,21
CC(C)CC1Nc2ncnc(N3CCN(c4ccccn4)CC3)c2N(Cc2ccc(Br)cc2)C1=O (stereo not given),9,-3,nt,17*,23
Cc1ccc(S(=O)(=O)/N=C(/c2ccc(F)cc2)N(C)C)cc1,-9,-3,-9,-2,-5
SMILES,EBNA-1 inhibitor,ZTA counter,HCV NS3 hel inh,PP1 inh,HCV core dimer
COc1ccc(C(=O)Nc2nnc(Cc3ccccc3)s2)c(OC)c1,3,22,-5,0,68*
Cc1ccc(OCc2nnc(SCC(=O)Nc3cccc4ccccc34)n2-c2ccccc2)cc1,-2,4,-23,15*,35
CCOc1ccccc1OCC(=O)OC(C)C(=O)Nc1ncc(Cl)cc1Cl (stereo not given),nt,7,nt,7,nt
CCN(CC)c1ccc(-c2nn3c(-c4ccccc4OC)nnc3s2)cc1,-8,-1,-37,16*,15
CC(=O)Oc1ccc(C(=O)Nc2cccc(C(=O)c3cccc(NC(=O)c4ccc(OC(C)=O)cc4)c3)c2)cc1,15,14,9,15*,18
O=C(Nc1ccc(-n2cnnn2)cc1)c1cccc(S(=O)(=O)N2CCCC2)c1,nt,-8,nt,0,nt
O=C(OC[C@H]1O[C@@H](OC(=O)c2cc(O)c(O)c(OC(=O)c3cc(O)c(O)c(O)c3)c2)[C@H](OC(=O)c2cc(O)c(O)c(OC(=O)c3cc(O)c(O)c(O)c3)c2)[C@@H](OC(=O)c2cc(O)c(O)c(OC(=O)c3cc(O)c(O)c(O)c3)c2)[C@@H]1OC(=O)c1cc(O)c(O)c(OC(=O)c2cc(O)c(O)c(O)c2)c1)c1cc(O)c(O)c(OC(=O)c2cc(O)c(O)c(O)c2)c1,86*,87*,nt,82*,-122
Clc1ccc(C2[C@H]3CN(Cc4ccc(-c5ccccc5)cc4)[C@H](c4ccccc4)C34CC2(c2ccccc2)C4)cn1 (stereo not given in full),7,5,nt,4,16
N#Cc1ccsc1NC(=O)CSc1ncnc2ccccc12,-7,-17,18,1,80*
Cc1ccc2[nH]c3nc(N/N=C/c4cccc(O)c4)nnc3c2c1,8,-15,-26,16*,6
COc1ccc(CC(=O)NNc2ncnc3c2cnn3-c2ccc(C)cc2)cc1,97*,3,12,2,-1
Cn1c(-c2cccs2)[n+](C)c2ccccc21,-2,8,5,-2,-1
CC(=O)N1CCC(N(CCCOC(C)C)S(=O)(=O)c2ccc([N+](=O)[O-])cc2)CC1,-2,-22,4,-1,-6
Nc1nonc1-c1nc2ccccc2n1CC(=O)N/N=C\c1ccc(-c2ccc(Cl)cc2)o1,15,24,5,7,84*
O=C(Cc1ccon1)c1ccc(O)cc1O,nt,nt,6,nt,nt
CN(CC(=O)Nc1c(Cl)cccc1Cl)C(=O)Cc1cccs1,nt,-3,nt,0,nt
O=C(CN(C(=O)C1CSC(=O)C1)c1ccc(F)cc1)NCc1ccc2c(c1)OCO2 (stereo not given),-6,7,6,-3,4
c1ccc2c(c1)ncn2CCCCOc1ccc2c(c1)CCC2,-13,-22,-19,16*,-1
COC(=O)c1ccccc1NC(=O)c1ccc2nccnc2c1,4,4,4,5,51*
Cc1cc(C)n(-c2cc(N3CCN(S(=O)(=O)c4ccc5ccccc5c4)CC3)ccc2[N+](=O)[O-])n1,6,1,-9,10,54*
CCn1c(=S)[nH]c2scc(-c3cccs3)c2c1=O,nt,nt,16,nt,nt
COc1cccc(OC)c1-c1nn2c(-c3cc(-c4ccccc4)n[nH]3)nnc2s1,60*,165*,-2,59*,54*
N#CCC(=O)Nc1ccc(C(=O)NCCC(c2ccccc2)c2ccccc2)cc1,-19,6,-2,16*,15
